Measured values taken from ChEMBL document CHEMBL4346654 (Eur J Med Chem, 2019).
≈ marks a conversion by molar mass, not a printed value.

Experiments:
Format in all cases: functional
Staphylococcus aureus [1] = test: Antibacterial activity against MLS-resistant Staphylococcus aureus PU 32 expressing inducible ermA gene assessed as reduction in microbial growth by CLSI based two-fold broth dilution method
Streptococcus pneumoniae [2] = test: Antibacterial activity against erythromycin-susceptible Streptococcus pneumoniae ATCC49619 assessed as reduction in microbial growth by CLSI based two-fold broth dilution method
Streptococcus pneumoniae [3] = test: Bactericidal activity against erythromycin-susceptible Streptococcus pneumoniae ATCC49619 pretreated followed by subculture in absence of compound measured after 24 hrs
How it was run: (§1)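 Isolates were identified by 16S rDNA sequencing. MIC was determined by CLSI-recommended two-fold broth dilution. For MBC, samples from 1–8 fold MIC were transferred to culture medium and subcultured for 24 h without antibiotic.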

Haemophilus influenzae [4] = test: Antibacterial activity against azithromycin-susceptible Haemophilus influenzae ATCC 49247 assessed as reduction in microbial growth by CLSI based two-fold broth dilution method
Streptococcus pneumoniae [5] = test: Antibacterial activity against Streptococcus pneumoniae 07P390 expressing constitutive ermB gene assessed as reduction in microbial growth by CLSI based two-fold broth dilution method
Streptococcus pneumoniae [6] = test: Antibacterial activity against penicillin-susceptible Streptococcus pneumoniae PU 09 expressing mef gene assessed as reduction in microbial growth by CLSI based two-fold broth dilution method
Streptococcus pneumoniae [7] = test: Bactericidal activity against penicillin-susceptible Streptococcus pneumoniae PU 09 expressing mef gene pretreated followed by subculture in absence of compound measured after 24 hrs; how it was run: as §1
Streptococcus pneumoniae [8] = test: Selectivity ratio of MBC to MIC for penicillin-susceptible Streptococcus pneumoniae PU 09 expressing mef gene; how it was run: as §1
Streptococcus pneumoniae [9] = test: Bactericidal activity against Streptococcus pneumoniae 07P390 expressing constitutive ermB gene pretreated followed by subculture in absence of compound measured after 24 hrs; how it was run: as §1
Streptococcus pneumoniae [10] = test: Selectivity ratio of MBC to MIC for Streptococcus pneumoniae 07P390 expressing constitutive ermB gene; how it was run: as §1
Haemophilus influenzae [11] = test: Bactericidal activity against azithromycin-susceptible Haemophilus influenzae ATCC 49247 pretreated followed by subculture in absence of compound measured after 24 hrs; how it was run: as §1
Haemophilus influenzae [12] = test: Selectivity ratio of MBC to MIC for azithromycin-susceptible Haemophilus influenzae ATCC 49247; how it was run: as §1
Streptococcus pyogenes [13] = test: Antibacterial activity against MLS-resistant Streptococcus pyogenes 01-968 expressing inducible ermB gene assessed as reduction in microbial growth by CLSI based two-fold broth dilution method
Streptococcus pyogenes [14] = test: Bactericidal activity against MLS-resistant Streptococcus pyogenes 01-968 expressing inducible ermB gene pretreated followed by subculture in absence of compound measured after 24 hrs
How it was run: (§2)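 MBC assay. Following MIC determination by CLSI standard two-fold broth dilution, samples at 1–8 fold MIC were transferred to fresh culture medium. They were subcultured for 24 h without antibiotic. Isolates were identified by 16S rDNA sequencing. S. aureus ATCC 29213 was used as a control strain.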

Streptococcus pyogenes [15] = test: Selectivity ratio of MBC to MIC for MLS-resistant Streptococcus pyogenes 01-968 expressing inducible ermB gene
How it was run: (§3)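 MBC/MIC ratio. MIC was measured by CLSI standard two-fold broth dilution. MBC was measured by transferring samples at 1–8 fold MIC to culture medium and subculturing for 24 h without antibiotic. Isolates were identified by 16S rDNA sequencing.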

Staphylococcus aureus [16] = test: Bactericidal activity against MLS/methicillin-resistant Staphylococcus aureus PU 32 expressing inducible ermA gene pretreated followed by subculture in absence of compound measured after 24 hrs; how it was run: as §2
Staphylococcus aureus [17] = test: Selectivity ratio of MBC to MIC for MLS/methicillin-resistant Staphylococcus aureus PU 32 expressing inducible ermA gene; how it was run: as §3
Staphylococcus aureus [18] = test: Antibacterial activity against MLS-resistant Staphylococcus aureus PU 20 expressing constitutive ermC gene assessed as reduction in microbial growth by CLSI based two-fold broth dilution method
Staphylococcus aureus [19] = test: Bactericidal activity against MLS-resistant Staphylococcus aureus PU 20 expressing constitutive ermC gene pretreated followed by subculture in absence of compound measured after 24 hrs; how it was run: as §2
Streptococcus pyogenes [20] = test: Antibacterial activity against MLS-resistant Streptococcus pyogenes 12-206 expressing constitutive ermA gene assessed as reduction in microbial growth by CLSI based two-fold broth dilution method
Streptococcus pyogenes [21] = test: Bactericidal activity against MLS-resistant Streptococcus pyogenes 12-206 expressing constitutive ermA gene pretreated followed by subculture in absence of compound measured after 24 hrs; how it was run: as §2
Streptococcus pyogenes [22] = test: Selectivity ratio of MBC to MIC for MLS-resistant Streptococcus pyogenes 12-206 expressing constitutive ermA gene; how it was run: as §3
Streptococcus pyogenes [23] = test: Antibacterial activity against Streptococcus pyogenes 12-207 expressing mef gene assessed as reduction in microbial growth by CLSI based two-fold broth dilution method
Streptococcus pyogenes [24] = test: Bactericidal activity against Streptococcus pyogenes 12-207 expressing mef gene pretreated followed by subculture in absence of compound measured after 24 hrs; how it was run: as §1
Streptococcus pyogenes [25] = test: Selectivity ratio of MBC to MIC for Streptococcus pyogenes 12-207 expressing mef gene; how it was run: as §1
Moraxella catarrhalis [26] = test: Antibacterial activity against erythromycin-susceptible Moraxella catarrhalis 13L332 assessed as reduction in microbial growth by CLSI based two-fold broth dilution method
Moraxella catarrhalis [27] = test: Bactericidal activity against erythromycin-susceptible Moraxella catarrhalis 13L332 pretreated followed by subculture in absence of compound measured after 24 hrs; how it was run: as §1
Moraxella catarrhalis [28] = test: Selectivity ratio of MBC to MIC for erythromycin-susceptible Moraxella catarrhalis 13L332; how it was run: as §1
Streptococcus pneumoniae [29] = test: Selectivity ratio of MBC to MIC for erythromycin-susceptible Streptococcus pneumoniae ATCC49619; how it was run: as §1
Staphylococcus aureus [30] = test: Selectivity ratio of MBC to MIC for MLS-resistant Staphylococcus aureus PU 20 expressing constitutive ermC gene; how it was run: as §3

Compound	MIC (Staphylococcus aureus [1])	MIC (Streptococcus pneumoniae [2])	MBC (Streptococcus pneumoniae [3])	MIC (Haemophilus influenzae [4])	MIC (Streptococcus pneumoniae [5])	MIC (Streptococcus pneumoniae [6])	MBC (Streptococcus pneumoniae [7])	Selectivity ratio (Streptococcus pneumoniae [8])	MBC (Streptococcus pneumoniae [9])	Selectivity ratio (Streptococcus pneumoniae [10])	MBC (Haemophilus influenzae [11])	Selectivity ratio (Haemophilus influenzae [12])	MIC (Streptococcus pyogenes [13])	MBC (Streptococcus pyogenes [14])	Selectivity ratio (Streptococcus pyogenes [15])	MBC (Staphylococcus aureus [16])	Selectivity ratio (Staphylococcus aureus [17])	MIC (Staphylococcus aureus [18])	MBC (Staphylococcus aureus [19])	MIC (Streptococcus pyogenes [20])	further results
CC[C@H]1OC(=O)[C@@](C)(F)C(=O)[C@H](C)[C@@H](O[C@@H]2O[C@H](C)C[C@H](N(C)C)[C@H]2O)[C@](C)(OC)C[C@@H](C)/C(=N\OCC#Cc2ccc3c(c2)c(=O)c(C(=O)NC)cn3C2CC2)[C@H](C)[C@H]2OC(=O)O[C@@]21C	1 µg/mL	≤ 0.008 µg/mL	≤ 0.008 µg/mL	64 µg/mL	0.25 µg/mL	0.5 µg/mL	0.5 µg/mL (≈ 0.541 µM)	1	> 2 µg/mL	>8	256 µg/mL (≈ 277 µM)	4	≤ 0.002 µg/mL	> 0.016 µg/mL	>8	> 8 µg/mL	>8	128 µg/mL	> 256 µg/mL	0.5 µg/mL	MBC (Streptococcus pyogenes [21]): > 4 µg/mL; Selectivity ratio (Streptococcus pyogenes [22]): >8; MIC (Streptococcus pyogenes [23]): 0.25 µg/mL; MBC (Streptococcus pyogenes [24]): 1 µg/mL (≈ 1.08 µM); Selectivity ratio (Streptococcus pyogenes [25]): 4; MIC (Moraxella catarrhalis [26]): 4 µg/mL; MBC (Moraxella catarrhalis [27]): > 32 µg/mL; Selectivity ratio (Moraxella catarrhalis [28]): >8
CC[C@H]1OC(=O)[C@@](C)(F)C(=O)[C@H](C)[C@@H](O[C@@H]2O[C@H](C)C[C@H](N(C)C)[C@H]2O)[C@](C)(OC/C=C/c2ccc3c(c2)c(=O)c(C(=O)O)cn3C2CC2)C[C@@H](C)/C(=N\OC)[C@H](C)[C@H]2OC(=O)O[C@@]21C	0.25 µg/mL	0.125 µg/mL	0.25 µg/mL (≈ 0.274 µM)	2 µg/mL	1 µg/mL	2 µg/mL	2 µg/mL (≈ 2.19 µM)	1	8 µg/mL (≈ 8.75 µM)	8	4 µg/mL (≈ 4.38 µM)	2	0.031 µg/mL	0.25 µg/mL (≈ 0.274 µM)	8	2 µg/mL (≈ 2.19 µM)	8	64 µg/mL	128 µg/mL (≈ 140 µM)		Selectivity ratio (Streptococcus pneumoniae [29]): 2; Selectivity ratio (Staphylococcus aureus [30]): 2
CC[C@H]1OC(=O)[C@@](C)(F)C(=O)[C@H](C)[C@@H](O[C@@H]2O[C@H](C)C[C@H](N(C)C)[C@H]2O)[C@](C)(OC/C=C/c2ccc3c(c2)c(=O)c(C(=O)NC)cn3C2CC2)C[C@@H](C)/C(=N\OC)[C@H](C)[C@H]2OC(=O)O[C@@]21C	1 µg/mL	≤ 0.008 µg/mL	≤ 0.008 µg/mL	32 µg/mL	≤ 0.008 µg/mL	0.25 µg/mL	0.5 µg/mL (≈ 0.539 µM)	2	> 0.062 µg/mL	>8	32 µg/mL (≈ 34.5 µM)	1	≤ 0.002 µg/mL	> 0.016 µg/mL	>8	> 8 µg/mL	>8	256 µg/mL	> 256 µg/mL	0.031 µg/mL	MBC (Streptococcus pyogenes [21]): > 0.25 µg/mL; Selectivity ratio (Streptococcus pyogenes [22]): >8; MIC (Streptococcus pyogenes [23]): 0.125 µg/mL; MBC (Streptococcus pyogenes [24]): 0.5 µg/mL (≈ 0.539 µM); Selectivity ratio (Streptococcus pyogenes [25]): 4; MIC (Moraxella catarrhalis [26]): 1 µg/mL; MBC (Moraxella catarrhalis [27]): > 8 µg/mL; Selectivity ratio (Moraxella catarrhalis [28]): >8
CC[C@H]1OC(=O)[C@@](C)(F)C(=O)[C@H](C)[C@@H](O[C@@H]2O[C@H](C)C[C@H](N(C)C)[C@H]2O)[C@](C)(OC)C[C@@H](C)/C(=N\OCC#Cc2cncc3ccccc23)[C@H](C)[C@H]2OC(=O)O[C@@]21C	4 µg/mL	2 µg/mL	4 µg/mL (≈ 4.93 µM)	64 µg/mL	> 32 µg/mL	8 µg/mL	8 µg/mL (≈ 9.85 µM)	1			128 µg/mL (≈ 158 µM)	2	0.5 µg/mL	> 4 µg/mL	>8	> 32 µg/mL	>8	64 µg/mL	> 256 µg/mL		Selectivity ratio (Streptococcus pneumoniae [29]): 2; Selectivity ratio (Staphylococcus aureus [30]): >4
CC[C@H]1OC(=O)[C@@](C)(F)C(=O)[C@H](C)[C@@H](O[C@@H]2O[C@H](C)C[C@H](N(C)C)[C@H]2O)[C@](C)(OC)C[C@@H](C)/C(=N\OC/C=C/c2ccc3c(c2)c(=O)c(C(=O)NC)cn3CC)[C@H](C)[C@H]2OC(=O)O[C@@]21C	2 µg/mL	≤ 0.008 µg/mL	≤ 0.008 µg/mL	128 µg/mL	0.25 µg/mL	0.5 µg/mL	0.5 µg/mL (≈ 0.546 µM)	1	> 2 µg/mL	>8	256 µg/mL (≈ 280 µM)	2	0.016 µg/mL	> 0.125 µg/mL	>8	> 16 µg/mL	>8	128 µg/mL	> 256 µg/mL	1 µg/mL	MBC (Streptococcus pyogenes [21]): > 8 µg/mL; Selectivity ratio (Streptococcus pyogenes [22]): >8; MIC (Streptococcus pyogenes [23]): 0.25 µg/mL; MBC (Streptococcus pyogenes [24]): 1 µg/mL (≈ 1.09 µM); Selectivity ratio (Streptococcus pyogenes [25]): 4; MIC (Moraxella catarrhalis [26]): 8 µg/mL; MBC (Moraxella catarrhalis [27]): 64 µg/mL (≈ 69.9 µM); Selectivity ratio (Moraxella catarrhalis [28]): 8
